ChEMBL document CHEMBL4513216, “Probing the Open Global Health Chemical Diversity Library for Multistage-Active Starting Points for Next-Generation Antimalarials” (ACS Infect Dis, 2020)

Assay: Toxicity liver stage against HepG2, at 10uM
Format: cell-based
Parameters: test concentration 10 uM, cell line HepG2-A16-CD81EGFP
Details: human, HepG2-A16-CD81EGFP cells; read-out: INHIBITION
Summary of the method: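 Uninfected HepG2-A16-CD81EGFP cells, 3 × 10^3 per well, 1536-well, plated on prespotted compound at 10 μM final, parasite-free screening media added to match infected plates; puromycin 10 μM positive, DMSO 0.5% negative; run in parallel with 48 h PbLuc assay at 37 °C, 5% CO2; viability by CellTiter-Glo luminescence, normalized to controls.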

| Structure (SMILES) | cytotoxicity at 10 µM [%] |
| --- | --- |
| CCC1(CC)C(=O)NC(=O)N/C1=N/c1cccc(OC)c1 | -51.8 |
| CC(=O)Nc1nc(-c2ccccc2)c[nH]1 | -1 |
| CC1(C)[C@H](Cc2cc(CO)on2)C[C@@H]1NCc1ccc(CO)o1 | -12.4 |
| CC(C)NC(=O)N1C[C@@H](F)[C@@H](OCc2nc3ccccc3o2)C1 | 8.16 |
| CCCOc1ccc(CC2=NC(C)(CO)CO2)cc1 (stereo unspecified) | 24.8 |
| CC(C)CNC(=O)c1nc(COc2ccc3c(c2)OCO3)no1 | 2.93 |
| CC(C)n1ccc2ccc(C(=O)NC3CN4CCC3CC4)cc21 (stereo unspecified) | -57.4 |
| CCOC(=O)c1cc2n(n1)CCCO2 | 3.86 |
| O=C1CCCN1C(CNS(=O)(=O)C1CC1)Cc1cccc(F)c1 (stereo unspecified) | 1.49 |
| Cc1noc(CNC(=O)CN(C)c2nc3c(C)ccc(C)c3s2)n1 | 55.7 |
| Cc1nsc(C(=O)NCCCc2ccccc2)n1 | -0.449 |
| Cc1ccc(CC(=O)N2CC[C@@H]3NC(=O)CC[C@@H]32)cc1 | 1.49 |
| CN(C)CCN1CCOC2(CCN(c3nccs3)CC2)c2ccccc21 | -1.99 |
| CCOc1cc(CNCCCn2ccnc2)cc(Cl)c1OCC | 1.82 |
| Cc1nc(C#N)c(N2CCC(c3nc(-c4ccccc4)no3)CC2)o1 | -7.41 |
| Cc1c(CNS(=O)(=O)c2cccc(COC(C)C)c2)cnn1C | 6.14 |
| CN(C)c1ccc(C(=O)N2CCC(c3cc4ncccc4[nH]3)CC2)cc1 | -2.32 |
| CCN1CCCC1CNCc1cc2cc3c(cc2[nH]c1=O)OCCO3 (stereo unspecified) | 5.07 |
| Cc1cc(N2CCC(c3n[nH]c4nccnc34)CC2)ncn1 | -25.6 |
| C[C@H](NC(=O)C1CCCC1)c1nc2cc(-c3ccc(F)cc3)ncn2n1 | -10.9 |
| COCC(=O)N1CCC(C(=O)c2cc(C)cnc2N)CC1 | 0.353 |
| CCCn1ncc(CN2C[C@@H]3CCCN3C[C@H]2Cc2ccccc2)c1C | -16.3 |
| Cc1ccc(C(=O)N2CCc3nc4c(C)csc4c(=O)n3CC2)cn1 | -7.33 |

| Structure (SMILES) | cytotoxicity at 10 µM [%] |
| --- | --- |
| COCc1cc(O)nc(C2CCCN(Cc3cccc(OC)c3)C2)n1 (stereo unspecified) | 4.97 |
| CCOC(=O)CCN(Cc1cccnc1)C(=O)c1cc(Cl)c[nH]1 | -1.24 |
| COCCN(Cc1ccccn1)C(=O)CC1OCCc2ccsc21 (stereo unspecified) | -39 |
| CCN(CC)S(=O)(=O)CC(=O)N1CCc2ccc(C)cc21 | -5.77 |
| COc1ccccc1OCCNS(=O)(=O)N1CCOCC1 | 9.37 |
| COc1ccc(C(C)=O)cc1CN1CCn2cccc2C1C (stereo unspecified) | -6.62 |
| Cc1nsc(N2CCN(Cc3cccc(F)c3)CC2)n1 | 2.74 |
| CN(Cc1ccccc1CNC(=O)C1CNC(=O)N1)C1CCCCC1 (stereo unspecified) | 5.09 |
| CNC(=O)c1ccc(CN(C)c2ccc(C(F)(F)F)cn2)cc1 | 6.71 |
| Cc1cccc(CSc2nnc(C)n2CC(N)=O)c1 | -4.46 |
| CCCn1nc2c(cc1=O)CN(Cc1ccccn1)CC2 | 1.53 |
| CC(C)(O)CN1CCN(C(=O)c2cnn(-c3ccccc3F)c2)CC1 | -3.8 |
| Cc1cc(=O)n2ncnc2n1CC(O)c1ccc(F)cc1F (stereo unspecified) | -1.2 |
| CCCc1noc(CS(=O)(=O)CC(=O)NC(C)CCC)n1 (stereo unspecified) | 3.22 |
| Cc1noc(C)c1CC(=O)NCC(C(C)C)N1CCOCC1 (stereo unspecified) | -42.7 |
| OCc1cc2ccccc2nc1NCC1(O)CCC1 | -46.9 |
| CC(C)C(=O)NCCNC(=O)C12CCC(=O)N1c1cc(Cl)ccc1S2 (stereo unspecified) | 15.3 |
| COc1ccc(C)cc1CC(=O)NC(CC(=O)O)c1ccc(F)cc1 (stereo unspecified) | 7.66 |
| CC(C)COC(C)C(=O)NCc1ccc(Cn2ccnc2)cc1 (stereo unspecified) | -2.65 |
| c1cnnc(N2CCCC(NCc3nc(C4CC4)no3)C2)c1 (stereo unspecified) | -14.6 |
| COCCN(C)C(=O)Nc1ccc2c(ccn2CCOC)c1 | -3.83 |
| Cc1ccc(N2CCc3ncnc(C4CC4)c3CC2)nn1 | -85 |
| CCN(CC)C(=O)c1nc2c(s1)CCN(C(=O)Nc1ccccc1)CC2 | 12 |

| Structure (SMILES) | cytotoxicity at 10 µM [%] |
| --- | --- |
| CCN(CC)Cc1cc(=O)n2c(n1)CN(C(=O)c1ccc[nH]1)CCC2 | -112 |
| CC(=O)N1CCC2(CC1)c1ncc(-c3cccnc3)n1CCN2C | -94 |
| CN(Cc1cncnc1)[C@H]1CN(C(=O)c2ccc[nH]2)[C@@H]2CCCO[C@@H]21 | -107 |
| COC(=O)CCC(=O)N1CCC2(CN(Cc3cccc(Cl)c3)C2)C1 | -62.4 |
| O=C(Cc1ccc(F)cc1)N1CCn2c(Cn3cncn3)cnc2C1 | -67.3 |
| O=C(NC1CCC1)C1=NOC2(CCN(Cc3ccccc3)C2)C1 (stereo unspecified) | -97.6 |
| CN1CCC2(CC1)CN(C(=O)c1ccncc1)Cc1ccccc12 | -86.3 |
| CCc1cnc(N)nc1NCCc1ccc(OC)cc1OC | 3.29 |
| Cc1cc2n(n1)CCN(c1nc(N(C)C)nc3c1CCNC3)C2 | 0.94 |
| Cc1cc(C(=O)N(C)Cc2ccccc2OCC(C)C)cc(=O)[nH]1 | 8.45 |
| O=C(Cc1c[nH]c(=O)[nH]c1=O)N1CCC2(CCC(=O)N(C3CC3)C2)CC1 | -44.5 |
| O=S1(=O)C[C@@H]2[C@H](C1)N(Cc1cc(F)cc(Cl)c1)CCN2CCO | -4.71 |
| Cc1ncsc1CCN(C)Cc1ccc(CO)o1 | -15.3 |
| Cc1noc(CN(C)CC2CCCN(CCc3ccc(Cl)cc3)C2)n1 (stereo unspecified) | 3.76 |
| CN1CCCC(CNS(=O)(=O)N2CCc3ccccc3C2)C1 (stereo unspecified) | -4.32 |
| CCn1ccnc1-c1nccn1-c1ccccc1CN1CCOCC1 | 14.1 |
| O=C(O)[C@@H]1CN(C2CCCC2)C[C@H]1C1CC1 | -147 |
| CCc1cc(N(C)Cc2noc(CC(C)C)n2)ncn1 | 7.18 |
| Cc1cc(C(=O)N2C[C@H]3CCC[C@@]3(CO)C2)c2ccc(F)cc2n1 | 5.78 |
| Cc1cc(CN2CCCC(CNC(=O)Cn3cccn3)C2)oc1C (stereo unspecified) | 6.2 |
| O[C@H]1[C@H](NCCc2cnccn2)c2ccccc2C12CCNCC2 | -7.32 |
| CC(c1ccncn1)N(C)Cc1cc2cc3c(cc2[nH]c1=O)OCO3 (stereo unspecified) | 9.83 |
| CC(O)Cc1cn(CC2CCN(C3CCSCC3)CC2)nn1 (stereo unspecified) | 8.88 |

| Structure (SMILES) | cytotoxicity at 10 µM [%] |
| --- | --- |
| CC(c1ccc(F)cc1)n1ccnc1-c1cc2n(n1)CCCNC2 (stereo unspecified) | 2.36 |
| c1ccc2c(c1)CCN(c1nc(-c3ccncc3)nc3c1CCNC3)C2 | 37.3 |
| O=C1NC(c2cccnc2)=NC12CCN(CCCc1ccccc1)CC2 | 1.68 |
| Cc1cnc(NCc2csc(C(C)C)n2)nc1-c1cnn(C)c1 | 2.83 |
| COc1cccc(Cl)c1C(C(=O)O)N(C)Cc1c(C)n[nH]c1C (stereo unspecified) | -1.89 |
| Cc1cc2nc(C(C)C)cc(N(C)CC3CCCN(CCO)C3)n2n1 (stereo unspecified) | 7.52 |
| CCC(NC(=O)C1CCN(S(C)(=O)=O)CC1)c1ccc(C)c(C)c1 (stereo unspecified) | -8.06 |
| Cc1c[nH]c(CN(C)C(C(=O)O)c2c(F)cccc2OC(C)C)n1 (stereo unspecified) | -50.6 |
| COc1cc(CN2CCN(c3cccc(OC)c3)C(=O)C2)cc(OC)c1 | -11.7 |
| COc1ccc(OC)c(-c2nc(CN(C)Cc3nncn3C)c(C)o2)c1 | -9.57 |
| O=C(O)CCc1cccc(C2CCCN2Cc2ccc(F)c(F)c2)n1 (stereo unspecified) | -5.25 |
| CCc1nc(C)c(C(=O)NCCNC(=O)c2cccs2)s1 | -1.45 |
| O=C(CN1CCC(c2ccnn2CCO)CC1)NCc1ccco1 | 1.68 |
| CN1CCOC(CNCc2coc(-c3cccc(F)c3)n2)C1 (stereo unspecified) | -29.3 |
| Cc1c(C(=O)NCC2CCS(=O)(=O)C2)cnn1-c1ccccc1 (stereo unspecified) | -10.2 |
| CCn1cnnc1CNC(=O)NC(C)c1ccccn1 (stereo unspecified) | -17.6 |
| CNc1snc(C)c1C(=O)N1CCCC(n2cc(C)cn2)C1 (stereo unspecified) | -3.42 |
| COc1ncccc1NC(=O)N(Cc1ccc(C)o1)C1CC1 | -1.83 |
| c1ncn(CC2CN(Cc3csc(C4CCCC4)n3)CCO2)n1 (stereo unspecified) | -8.55 |
| Cc1ccc(Oc2ccc(NC(=O)NCC3CCOC3)cn2)cc1C (stereo unspecified) | -5.28 |
| COCCNC(=O)Nc1ccc(-n2cncn2)c(F)c1 | -0.0868 |
| CC(NC(=O)NCCCc1n[nH]c(N)c1C#N)c1cccs1 (stereo unspecified) | -6.8 |
| Cc1cnn(CC2CCCCN2Cc2nc(N)c3ccccc3n2)c1 (stereo unspecified) | -7.21 |

| Structure (SMILES) | cytotoxicity at 10 µM [%] |
| --- | --- |
| Cc1cnn(CC2CN(Cc3nc4ccccc4nc3C)CCO2)c1 (stereo unspecified) | -4.02 |
| c1csc(-c2noc(C3CNC3)n2)c1 | -5.39 |
| Cc1noc([C@@H]2C[C@H]3OCC[C@H]3N(Cc3cc(C)c(C)o3)C2)n1 | -72.2 |
| CC1CCCCN1C(=O)c1nc2c(n1C(C)C)CCN(C)C2 (stereo unspecified) | 18.2 |
| O=C1N(c2ccsc2)CCC12CCCN(CC1CC1)C2 (stereo unspecified) | -79.4 |
| CCC(C)S(=O)(=O)N1CCc2nc(C3CCNCC3)ncc2C1 (stereo unspecified) | -10.7 |
| N#Cc1ccc(N2CCC3(CC2)CC(OCc2cccnc2)CO3)cc1 (stereo unspecified) | 38.8 |
| CCS(=O)(=O)N1Cc2[nH]nc(COCc3cccnc3)c2C1 | 11.9 |
| COCC1CC2(CCN(c3cc(OC)ncn3)CC2)CN1C(C)C (stereo unspecified) | -108 |
| CC(C)n1nc(CN2CCCC2)c2c1CN(CC1CC1)CC2 | 2.53 |
| O=C(CC1CC1)N1CCc2ncc(Cn3cncn3)n2CC1 | -71.6 |
| O=C(c1cccc(F)c1)N1CCC2(CC1)CN(c1ccccn1)CCO2 | -74.1 |
| CN1CCN(c2ncc3c(c2C(=O)O)CCN(C2CCOC2)C3)CC1 (stereo unspecified) | 6.96 |
| Fc1cnc(N2CCCC3(CCN(Cc4cccs4)C3)C2)nc1 (stereo unspecified) | -71.1 |
| O=C(CCC1CCCC1)N1CCCC(c2ncc3c(n2)CCNC3)C1 (stereo unspecified) | -23 |
| Cc1cnc(N2CCC3(CC2)CN(Cc2cccs2)CCO3)nc1 | 16.2 |
| Fc1cnc(N2CCn3c(CN4CCCC4)nnc3C2)nc1 | -145 |
| CC1N(c2cnn(C)c2)C(=O)COC12CCN(c1ncccn1)CC2 (stereo unspecified) | 0.952 |
| CC(C)CN1C[C@@H]2C[C@H](C(=O)NCc3cccnc3)[C@H](C1)O2 | 2.5 |
